# L major viab: Leishmania major promastigote growth inhibition, primary screen | Leishmania major promastigotes, resazurin fluorescence viability | inhibition, % at 10 µM | 200,000 tested, 9% active | AID 1063, 2008; in the data active means inhibition above about 50%;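 further: promastigotes grown with compound for 44 hours at 28 °C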
# HSF1 activator: HSF-1 activators, primary screen, NIH3T3-HGL cells, MG132 stress, luminescence, single point; NIH3T3-HGL HSF-1 luciferase reporter, 8 h; 100% = twice DMSO control signal; activation, % at 9 µM; 300,000 tested, 1.7% active; AID 504408, 2011;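 active means mean replicate activation of at least 50% with a set share of replicates each reaching 50%; inconclusive means only one of those two conditions met; inactive means mean below 50% and too few replicates reaching it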;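 further: 0% = median of the neutral control wells and 100% = twice that signal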
# Hsp70 act: Hsp70 transcriptional activators, primary screen, cell-based, HeLa, Hsp70 promoter luciferase, luminescence, 10 µM; HeLa Hsp70 promoter luciferase reporter; scaled: vehicle 0, proteasome-inhibitor control 100%; activation, % at 10 µM; 200,000 tested, 0.04% active;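 active means activation above the mean across all tested compounds plus 3 SD, cutoff set per campaign, cut at about 5.5% in these data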;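 further: 100% = MG132 at 30 µM as the positive control and 0% = DMSO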
# T cruzi repl: inhibitors of intracellular T. cruzi growth, primary screen, luminescence, NIH3T3 host cells; T. cruzi beta-gal in NIH3T3, 90 h; inhibition, % (test concentration not listed); 300,000 tested, 1.4% active; AID 1885, 2009;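 active means mean inhibition across valid replicates above about 55%, limit read from the data; inconclusive means mean below that limit but half or more replicates reach it; inactive means mean below it, under half of replicates reach it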;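 further: signal also drops with host cell toxicity which is not excluded here; 0% = plate median of DMSO wells and 100% = zero luminescence signal; higher percent means less beta-gal luminescence so fewer parasites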
#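 Assay system: NIH/3T3 host cells with β-galactosidase reporter T. cruzi; input: 5,000 host fibroblasts per well; compound: single 50 nL compound addition per well in DMSO; timing: ≥90 h infection period, 3 h prior cell attachment; measured by: GalScreen β-gal luminescence, detergent lysis, 60 min; evaluation: percent inhibition of parasite-derived β-gal signal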
# HSF1 inh: HSF1 inhibitors in luciferase reporter cells, primary screen, cell-based, NIH3T3, luminescence; NIH3T3-HGL HSE-luciferase, MG132-induced, luminescence 8 h; hits give low values; activity change, negative = inhibition, % at 7.5 µM (by protocol); 300,000 tested, 0.77% active; AID 2098, 2009;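 active means more than half of replicate wells show activity change below -50%, luminescence cut by over half; inconclusive means some wells, but at most half, below -50%; inactive means no replicate well below -50%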;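 further: luciferase reports HSF-1 transcriptional activity via heat shock element; 0% = median of DMSO wells and -100% = zero luminescence signal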
# * marks the source's active call; other numbers are inactive results; ? = inconclusive; · = no result shown. The entries come from a sample that favours hits as a whole.
SMILES,L major viab,HSF1 activator,Hsp70 act,T cruzi repl,HSF1 inh
Cc1ccc(C2C3=C(CC(C)(C)CC3=O)OC3=C2C(=O)CC(C)(C)C3)cc1,7,3,0,22,-12
O=[N+]([O-])c1ccc2c(OCc3nnc(-c4ccccc4Br)o3)ncnc2c1,·,29,·,71*,15
CCCNC(=O)c1noc2c1CCc1ccccc1-2,13,46,0,-5,40
Cc1ccnc(NC(=O)c2cc3cc(F)ccc3s2)c1,·,72*,·,-9,32
COC(=O)c1sc(N)c(C(=O)OC)c1Cn1ncc(Cl)c(Cl)c1=O,·,61*,·,-26,20
CCOc1ccccc1NC(=O)C1CCCN(S(=O)(=O)c2ccc3c(c2)C(C)(C)C(=O)N3C)C1 (stereo not given),·,6,·,7,2
O=C(Nc1ccc(NC(=S)NC(=O)c2ccccc2Cl)cc1)c1cccc(Cl)c1,37,56*,0,45,41
Cc1ccc(S(=O)(=O)N2CCN(C(=O)c3ccc(N4CCCCC4)c([N+](=O)[O-])c3)CC2)cc1,·,0,·,6,3
COc1cc(C2C3=C(COC3=O)Oc3cc4c(cc32)OCO4)cc(OC)c1O (stereo not given),·,46,·,·,46
CCN(CC)S(=O)(=O)c1ccc(N2CCN(c3cccc(OC)c3)CC2)c([N+](=O)[O-])c1,100*,33,0,65*,11
Cc1cc(C(C)(C)C)ccc1OCCOCCN1CCCC1,96*,5,0,55*,4
Cc1ccc(Cn2nnnc2CN2CCC(NC(=O)C(C)(C)C)CC2)cc1,25,8,0,-3,3
CNC(=S)N1N=C(c2ccc(C)cc2)CC1c1ccc(N(C)C)cc1 (stereo not given),8,9,0,6,3
COc1ccc(N2CC(C(=O)Nc3ccccc3C(=O)NC3CC3)CC2=O)cc1 (stereo not given),·,6,·,0,-5
CCn1c(SCC(=O)c2ccccc2)nc2sc3c(c2c1=O)CCN(C)C3,·,15,·,64*,-2
O=C(c1ccco1)N1CCN(C(=O)c2cnn(-c3ccc(Cl)cc3)c2C2CCNCC2)CC1,·,-13,·,-21,-8
O=C(NC1=C(NC2CCS(=O)(=O)C2)C(=O)c2ccccc2C1=O)c1ccccc1 (stereo not given),99*,29,0,-27,2
COc1cc(OC)cc(C(=O)NC(=S)N2CCCCC2c2cccnc2)c1 (stereo not given),·,6,·,62*,-3
c1ccc(N2CCN(c3nc4ccccc4[nH]3)CC2)nc1,-4,63*,0,-1,15
CCCS(=O)(=O)N1CCCC(C(=O)Oc2ccc(C)c(C)c2)C1 (stereo not given),·,-11,·,-14,-6
Cn1c(CNc2ccc(Cl)cc2)nnc1SCC#N,-10,15,0,-6,4
O=C(NCCCn1ccnc1)c1sc2cccc(F)c2c1Cl,78*,20,0,64*,-1
O=C(Cc1c(F)cccc1Cl)Nc1nccs1,·,-2,·,-4,-7
COc1ccc2nc(Nc3sc4c(c3C(N)=O)CCCC4)sc2c1,8,·,0,·,·
Cc1c(N=C2SCC(=O)N2/N=C\c2ccc(Br)cc2)c(=O)n(-c2ccccc2)n1C,76*,67*,0,1,21
SMILES,L major viab,HSF1 activator,Hsp70 act,T cruzi repl,HSF1 inh
O=C(CSc1ccccc1)N1CCN(C(=O)c2ccco2)CC1,-9,0,0,-4,0
CCOC(=O)Cc1ccc(NCc2ccc(Cl)cc2)cc1,100*,4,0,56*,2
Nc1nonc1C(=O)N/N=C/c1cc2c(cc1Br)OCO2,·,-21,·,4,-3
O=C(N/N=C1\CCCc2ccccc21)c1ccc([N+](=O)[O-])cc1,69*,-2,0,-2,-3
Cc1ccc(C(C(=O)NC2CCCCC2)N(Cc2ccco2)C(=O)Cn2cnc3ccccc32)cc1 (stereo not given),60*,19,0,17,10
CC(C)CC1=NN(C(=O)c2ccncc2)C(O)(C(F)(F)F)C1 (stereo not given),-1,-4,0,-11,-5
CCN(CC)S(=O)(=O)c1ccc2nnn(O)c2c1,-7,13,0,-23,-6
O=C(CNCc1ccc(Cl)cc1)Nc1ccc2c(c1)OCCO2,-11,?,0,-8,29
CC(=O)Oc1ccc(C(=O)Nc2cc(C)on2)cc1,·,7,·,-9,-3
CCOC(=O)N1CCN(S(=O)(=O)c2ccc(C(=O)Nc3nnc(CC)o3)cc2)CC1,59*,-13,0,-10,-3
COc1cc(OC)cc(C(=O)N[C@H](C(=O)Nc2ccc(NC(C)=O)cc2)C(C)C)c1,5,1,0,-8,-3
Cc1cc(NCCCn2ccnc2)n2nc(C)c(-c3ccccc3)c2n1,14,25,0,28,1
Oc1ccc(Cl)cc1-c1cc(-c2ccccc2)n[nH]1,17,20,0,6,-3
O=C(O)C1CCN(Cc2cccnc2)CC1,2,4,0,0,-1
O=C(CNC(=S)N(Cc1ccccc1)Cc1cccnc1)NCc1ccccc1,14,-20,0,54,-3
CC1(C)Cc2c(sc3nc(=S)[nH]c(N)c23)CO1,·,-23,·,2,4
Oc1ccc(Nc2nc(N3CCCC3)c3ccccc3n2)cc1,100*,-2,0,59*,-1
CCCCc1c(C)c(C#N)c2nc3ccccc3n2c1Cl,100*,33,0,41,29
COc1cccc(C(=O)Nc2ccccc2NC(=O)c2cccc(OC)c2)c1,·,23,·,-14,3
COCCCN(C(=O)c1cc(-c2ccco2)nc2ccccc12)c1c(N)n(Cc2ccccc2)c(=O)[nH]c1=O,·,-6,·,6,4
CC(C)(C)c1ccc(/C=C(\c2nc3ccccc3[nH]2)S(=O)(=O)c2ccccc2)cc1,·,57*,·,56*,60
Cc1ccc(CNC(=O)CS(=O)(=O)Cc2nc(-c3ccccc3F)oc2C)cc1,·,57*,·,-15,29
Brc1ccc(-c2nnc3sc(CNC4CCCC4)cn23)cc1,91*,-22,0,-2,-5
O=C(COC(=O)c1cc(Cl)ccc1[N+](=O)[O-])Nc1cccc2ccccc12,-5,8,0,-4,7
COc1ccccc1C(=O)Nc1ccc2ccccc2c1,·,66*,·,5,40
Cc1ccc(OCCCNCCO)c(Br)c1,73*,-15,1,21,-5

# Assay outcomes (PubChem BioAssay)
